Test results: ChEMBL document CHEMBL2331406, “In vitro activity of scorpiand-like azamacrocycle derivatives in promastigotes and intracellular amastigotes of Leishmania infantum and Leishmania braziliensis” (Eur J Med Chem, 2013)
The source made the active and inactive calls. No cut-off for these calls is given here.

Experiments:
[1] = system: Leishmania braziliensis; experiment: Antileishmanial activity against amastigote form of Leishmania braziliensis MHOM/BR/1975/M2904 infected in J774.2 cells after 72 hrs by haemocytometric analysis; assay type: functional, cell-based, MHOM/BR/75/M2904; conditions: Leishmania braziliensis, MHOM/BR/75/M2904, J774.2, 72 h
Summary of the method: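 J774.2 macrophages grown in MEM with 2 mM glutamine and 20% inactivated FCS at 37 °C in 5% CO2. Infected with stationary-phase promastigotes at 10:1 for 24 h, then washed free of non-phagocytosed parasites. Compounds at 1, 10, 25, 50 and 100 for 72 h. Amastigotes counted on methanol-fixed, Giemsa-stained preparations and % reduction taken vs untreated. IC50 by linear regression of Kc values; three separate determinations.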

[2] = system: Leishmania braziliensis; experiment: Antileishmanial activity against promastigote form of Leishmania braziliensis MHOM/BR/1975/M2904 assessed as mortality at IC25 concentration after 96 hrs by MET microscopic analysis; assay type: functional; conditions: MHOM/BR/75/M2904
Summary of the method: (§1)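 Promastigotes at 5 × 10^5 cells/mL in MTL medium with compound at IC25 for 96 h. Ultrastructure examined by transmission electron microscopy against untreated control parasites.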

[3] = system: Leishmania infantum; experiment: Antileishmanial activity against promastigote form of Leishmania infantum MCAN/ES/2001/UCM-10 assessed as cytoplasmic membrane disruption at IC25 concentration after 96 hrs by […] electron microscopic analysis relative to control; assay type: functional, organism-based; summary of the method: as §1
[4] = system: Leishmania infantum; experiment: Antileishmanial activity against promastigote form of Leishmania infantum MCAN/ES/2001/UCM-10 assessed as disorganized cytoplasm at IC25 concentration after 96 hrs by […] electron microscopic analysis relative to control; assay type: functional, organism-based; summary of the method: as §1
[5] = system: Leishmania infantum; experiment: Antileishmanial activity against promastigote form of Leishmania infantum MCAN/ES/2001/UCM-10 assessed as swollen mitochondria at IC25 concentration after 96 hrs by […] electron microscopic analysis relative to control; assay type: functional, organism-based; summary of the method: as §1
[6] = system: Leishmania infantum; experiment: Antileishmanial activity against promastigote form of Leishmania infantum MCAN/ES/2001/UCM-10 assessed as swollen kinetoplast at IC25 concentration after 96 hrs by […] electron microscopic analysis relative to control; assay type: functional, organism-based; summary of the method: as §1
[7] = system: Leishmania infantum; experiment: Antileishmanial activity against promastigote form of Leishmania infantum MCAN/ES/2001/UCM-10 assessed as corrugated cytoplasmic membrane at IC25 concentration after 96 hrs by […] electron microscopic analysis; assay type: functional, organism-based; summary of the method: as §1
[8] = system: Leishmania infantum; experiment: Antileishmanial activity against promastigote form of Leishmania infantum MCAN/ES/2001/UCM-10 assessed as size reduction at IC25 concentration after 96 hrs by […] electron microscopic analysis; assay type: functional, organism-based; summary of the method: as §1
[9] = system: Leishmania infantum; experiment: Antileishmanial activity against promastigote form of Leishmania infantum MCAN/ES/2001/UCM-10 assessed as high electro density at IC25 concentration after 96 hrs by […] electron microscopic analysis; assay type: functional, organism-based; summary of the method: as §1
[10] = system: Leishmania braziliensis MHOM/BR/75/M2904; experiment: Inhibition of promastigote form Leishmania braziliensis MHOM/BR/1975/M2904 Fe-SOD at 12.5 uM by NBT reduction assay relative to control
Summary of the method: (§2)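 Promastigotes sonicated in sucrose/Tris-HCl/EDTA buffer, pH 7.8, and centrifuged. Protein precipitating at 35–85% ammonium sulphate desalted into 20 mM potassium phosphate with 1 mM EDTA, pH 7.8. Protein measured by Bradford. Fe-SOD activity read spectrophotometrically as inhibition of NBT reduction by superoxide, with compounds at 0.1–50. IC50 by linear regression of Kc values; three determinations; Newman-Keuls test vs control homogenate.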

[11] = system: Leishmania infantum; experiment: Inhibition of promastigote form Leishmania infantum MCAN/ES/2001/UCM-10 Fe-SOD at 5 uM by NBT reduction assay relative to control; summary of the method: as §2
[12] = biological target: Superoxide dismutase [Mn] (Escherichia coli) (UniProt P00448); experiment: Inhibition of Escherichia coli Mn-SOD by NBT reduction assay
[13] = system: Leishmania braziliensis; experiment: Antileishmanial activity against promastigote form of Leishmania braziliensis MHOM/BR/1975/M2904 assessed as disorganized flagellar pocket at IC25 concentration after 96 hrs by MET microscopic analysis; assay type: functional; conditions: MHOM/BR/75/M2904; summary of the method: as §1
[14] = system: Leishmania braziliensis; experiment: Antileishmanial activity against promastigote form of Leishmania braziliensis MHOM/BR/1975/M2904 assessed as disorganized flagellum at IC25 concentration after 96 hrs by MET microscopic analysis; assay type: functional; conditions: MHOM/BR/75/M2904; summary of the method: as §1
[15] = system: Leishmania braziliensis; experiment: Antileishmanial activity against promastigote form of Leishmania braziliensis MHOM/BR/1975/M2904 assessed as small vacuoles at IC25 concentration after 96 hrs by MET microscopic analysis; assay type: functional; conditions: MHOM/BR/75/M2904; summary of the method: as §1
[16] = system: Leishmania braziliensis; experiment: Antileishmanial activity against promastigote form of Leishmania braziliensis MHOM/BR/1975/M2904 assessed as lipid natured cytoplasm at IC25 concentration after 96 hrs by MET microscopic analysis; assay type: functional; conditions: MHOM/BR/75/M2904; summary of the method: as §1
[17] = system: Leishmania braziliensis; experiment: Antileishmanial activity against promastigote form of Leishmania braziliensis MHOM/BR/1975/M2904 assessed as nuclear alterations at IC25 concentration after 96 hrs by MET microscopic analysis; assay type: functional; conditions: MHOM/BR/75/M2904; summary of the method: as §1
[18] = system: Leishmania braziliensis; experiment: Antileishmanial activity against promastigote form of Leishmania braziliensis MHOM/BR/1975/M2904 assessed as empty vacuoles at IC25 concentration after 96 hrs by MET microscopic analysis; assay type: functional; conditions: MHOM/BR/75/M2904; summary of the method: as §1
[19] = system: Leishmania braziliensis; experiment: Antileishmanial activity against promastigote form of Leishmania braziliensis MHOM/BR/1975/M2904 assessed as swollen parasites at IC25 concentration after 96 hrs by MET microscopic analysis; assay type: functional; conditions: MHOM/BR/75/M2904; summary of the method: as §1
[20] = system: Leishmania braziliensis; experiment: Antileishmanial activity against promastigote form of Leishmania braziliensis MHOM/BR/1975/M2904 assessed as structural disruptions at IC25 concentration after 96 hrs by MET microscopic analysis; assay type: functional; conditions: MHOM/BR/75/M2904; summary of the method: as §1
[21] = system: Leishmania infantum; experiment: Antileishmanial activity against promastigote form of Leishmania infantum MCAN/ES/2001/UCM-10 assessed as mortality at IC25 concentration after 96 hrs by […] electron microscopic analysis; assay type: functional, organism-based; summary of the method: as §1
[22] = system: Leishmania braziliensis; experiment: Antileishmanial activity against promastigote form of Leishmania braziliensis MHOM/BR/1975/M2904 assessed as structural alterations at IC25 concentration after 96 hrs by MET microscopic analysis; assay type: functional; conditions: MHOM/BR/75/M2904; summary of the method: as §1
[23] = system: Leishmania infantum; experiment: Antileishmanial activity against promastigote form of Leishmania infantum MCAN/ES/2001/UCM-10 assessed as vacuoles in cytoplasm at IC25 concentration after 96 hrs by […] electron microscopic analysis relative to control; assay type: functional, organism-based; summary of the method: as §1
[24] = system: Leishmania infantum; experiment: Antileishmanial activity against promastigote form of Leishmania infantum MCAN/ES/2001/UCM-10 assessed as death-like aspect vesicles at IC25 concentration after 96 hrs by […] electron microscopic analysis relative to control; assay type: functional, organism-based; summary of the method: as §1

Sequence of Superoxide dismutase [Mn] (Escherichia coli) (P00448 whole entry, looked up): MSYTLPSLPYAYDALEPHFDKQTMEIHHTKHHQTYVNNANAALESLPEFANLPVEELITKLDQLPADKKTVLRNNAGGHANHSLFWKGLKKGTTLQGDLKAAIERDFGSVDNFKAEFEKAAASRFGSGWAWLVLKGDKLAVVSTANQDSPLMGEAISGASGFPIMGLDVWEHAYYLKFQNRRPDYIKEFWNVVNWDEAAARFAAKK

IC50 [1] | IC50 [12] | Structure (SMILES) | Activity [2] | Activity [5] | Activity [6] | Activity [7] | Activity [8] | Activity [9] | also measured
10.3 µM | 641 µM | Cl.c1cncc(CNCCN2CCNCc3cccc(n3)CNCC2)c1 | Active | Active | Active | Active | Active | Active | Activity [3]: Active; Activity [4]: Active; inhibition [10]: 100%; inhibition [11]: 100%
10.4 µM | 179 µM | Cl.c1ccc(CNCCN2CCNCc3cccc(n3)CNCC2)nc1 | Active |  |  |  |  |  | Activity [13]: Active; Activity [14]: Active; Activity [15]: Active; Activity [16]: Active; Activity [17]: inactive; Activity [18]: Active; Activity [19]: Active; Activity [20]: Active; Activity [21]: Active
10 µM | 381 µM | Br.NCCN1CCNCc2cccc(n2)CNCC1 | Active |  |  |  |  |  | 
16.6 µM | 408 µM | Cl.c1cc2nc(c1)CNCCN(CCNCc1cccc3ccccc13)CCNC2 | Active | Active | Active | Active | Active | Active | Activity [22]: inactive; Activity [23]: Active; Activity [24]: Active
